# Experiments:
# [1] = Inhibition of N-terminal His6-tagged human recombinant TEAD2 (217 to 447 residues)/ recombinant YBD (unknown origin) incubated for 5 hrs by TR-FRET assay
# Summary of the method: (§1)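 His-tagged TEAD YAP-binding domain protein (100 nM), expressed in Rosetta(DE3) pLysS and purified by cobalt resin then gel filtration. Protein preincubated with inhibitor for 5 h in 50 mM HEPES pH 7.5, 200 mM NaCl, 0.1% Pluronic F-68. Then 800 nM tracer WZJ-10 and anti-6His Tb cryptate (50 ng/mL final) added; TR-FRET read at 490/520 nm. Mean ± SEM of two experiments, each in biological triplicate.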
# [2] = tested on: NCI-H226; experiment: Antiproliferative activity against human NCI-H226 cells assessed as reduction in cell viability measured for 5 days by celliter-glo assay; format: functional, cell-based; conditions: NCI-H226, 120 h
# Summary of the method: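 NCI-H226 mesothelioma cells grown in RPMI1640 with 10% FBS and 1% penicillin/streptomycin, seeded at 100 cells per well in 384-well plates. Inhibitor added by digital dispenser, 5-day incubation. CellTiter-Glo luminescence read after 20 min, normalized to DMSO-treated samples. Mean ± SD of n = 3 biological independent samples.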
# [3] = Inhibition of N-terminal His6-tagged human recombinant TEAD4 (209 to 427 residues)/ recombinant YBD (unknown origin) incubated for 5 hrs by TR-FRET assay; summary of the method: as §1
# [4] = Antiproliferative activity against human 94T778 cells assessed as reduction in cell viability measured for 5 days by celliter-glo assay; format: functional, cell-based; conditions: 94T778, 120 h
# Summary of the method: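 94T778 well-differentiated liposarcoma cells grown in RPMI1640 with 10% FBS and 1% penicillin/streptomycin. Treated with inhibitor for 5 days and viability read as CellTiter-Glo luminescence. Mean ± SD of n = 3 biological independent samples.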
# [5] = Inhibition of N-terminal GST/His6-tagged human recombinant TEAD1 (209 to 424 residues)/YBD (unknown origin) incubated for 5 hrs by TR-FRET assay; summary of the method: as §1
# [6] = Inhibition of TEAD transcriptional activity in human NCI-H226 cells assessed as luciferase activity measured for 3 days by reporter gene assay; format: cell-based; conditions: NCI-H226, 72 h
# Summary of the method: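 NCI-H226 cells transduced with a pan-TEAD response element luciferase reporter lentivirus (8 μg/mL polybrene) and puromycin-selected. Seeded at 1000 cells per well in 384-well plates and treated with inhibitor for 3 days. Luciferase read with One-Glo and normalized to CellTiter-Glo viability.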
# [7] = Inhibition of N-terminal His6-tagged human recombinant TEAD3 (216 to 434 residues)/ recombinant YBD (unknown origin) incubated for 5 hrs by TR-FRET assay; summary of the method: as §1
structure (smiles),measurement,setting,value
C=CC(=O)N1C[C@@H](n2cccn2)[C@H](OCc2ccc(C(F)(F)F)cc2)C1 (racemic),IC50,[1],178 nM
same,IC50,[2],368 nM
same,IC50,[3],111 nM
same,IC50,[4],258 nM
same,IC50,[5],56 nM
same,IC50,[6],131 nM
same,IC50,[7],36 nM
C=CC(=O)N1C[C@@H](n2cc(-c3ccncn3)nn2)[C@H](OCc2ccc(C(F)(F)F)cc2)C1 (racemic),IC50,[1],103 nM
same,IC50,[3],718 nM
same,IC50,[5],40 nM
same,IC50,[6],206 nM
same,IC50,[7],51 nM
C=CC(=O)N1CCN(c2ncccn2)CC(OCc2ccc(C(F)(F)F)cc2)C1 (racemic),IC50,[1],578 nM
same,IC50,[3],236 nM
same,IC50,[5],80 nM
same,IC50,[6],522 nM
same,IC50,[7],429 nM
C=CC(=O)N1C[C@@H](n2ncccc2=O)[C@H](OCc2ccc(C(F)(F)F)cc2)C1 (racemic),IC50,[1],103 nM
same,IC50,[2],150 nM
same,IC50,[3],98 nM
same,IC50,[4],214 nM
same,IC50,[5],42 nM
same,IC50,[6],90 nM
same,IC50,[7],50 nM
C=CC(=O)N1C[C@@H](n2cc(-c3cccnc3)nn2)[C@H](OCc2ccc(C(F)(F)F)nc2)C1 (racemic),IC50,[1],911 nM
same,IC50,[3],> 10000 nM
same,IC50,[5],391 nM
same,IC50,[6],2210 nM
same,IC50,[7],834 nM
C=CC(=O)N1C[C@@H](Nc2ncc(F)cn2)[C@H](OCc2ccc(C(F)(F)F)cc2)C1 (racemic),IC50,[1],17 nM
same,IC50,[2],28 nM
same,IC50,[3],21 nM
same,IC50,[4],114 nM
same,IC50,[5],30 nM
same,IC50,[6],16 nM
same,IC50,[7],26 nM
C=CC(=O)N1C[C@@H](n2cc(-c3cccnc3)nn2)[C@H](OCC23CC4CC(CC(C4)C2)C3)C1 (mixture of isomers),IC50,[1],26 nM
same,IC50,[3],604 nM
same,IC50,[5],118 nM
same,IC50,[6],1380 nM
same,IC50,[7],38 nM
C=CC(=O)N1C[C@@H](OCc2ccc(C(F)(F)F)cc2)[C@H](c2ccc(S(C)(=O)=O)cc2)C1 (racemic),IC50,[1],305 nM
same,IC50,[3],83 nM
same,IC50,[5],51 nM
same,IC50,[6],153 nM
same,IC50,[7],51 nM
C=C(F)C(=O)N1C[C@@H](Nc2ncccn2)[C@H](OCc2ccc(C(F)(F)F)cc2)C1,IC50,[1],275 nM
same,IC50,[2],24 nM
same,IC50,[3],71 nM
same,IC50,[4],40 nM
same,IC50,[5],47 nM
same,IC50,[6],17 nM
same,IC50,[7],32 nM
Cc1cccc([C@H](C)NC(=O)c2ccc3c(-c4ccc(C(F)(F)F)cc4)cccc3c2)n1,IC50,[1],40 nM
same,IC50,[3],35 nM
same,IC50,[5],31 nM
same,IC50,[7],19 nM
C=CC(=O)N1C[C@@H](n2cc(-c3cccnc3)nn2)[C@H](OCc2ccc(C(F)(F)F)cn2)C1 (racemic),IC50,[1],230 nM
same,IC50,[3],2480 nM
same,IC50,[5],207 nM
same,IC50,[6],670 nM
same,IC50,[7],144 nM
C=C(C(=O)N1C[C@@H](n2cc(-c3cccnc3)nn2)[C@H](OCc2ccc(C(F)(F)F)cc2)C1)C(F)(F)F,IC50,[1],19 nM
same,IC50,[3],> 10000 nM
same,IC50,[5],42 nM
same,IC50,[6],2740 nM
same,IC50,[7],19 nM
C=CC(=O)N1C[C@@H](n2cc(-c3cccnc3)nn2)[C@H](OCc2cc(Cl)cc(C(F)(F)F)c2)C1 (racemic),IC50,[1],230 nM
same,IC50,[3],> 10000 nM
same,IC50,[5],425 nM
same,IC50,[6],985 nM
same,IC50,[7],426 nM
C=CC(=O)N1C[C@@H](n2cc(-c3cccnc3)nn2)[C@H](OCC2CCC(F)(F)CC2)C1 (racemic),IC50,[1],50 nM
same,IC50,[3],685 nM
same,IC50,[5],264 nM
same,IC50,[6],467 nM
same,IC50,[7],68 nM
CC#CC(=O)N1C[C@@H](n2cc(-c3cccnc3)nn2)[C@H](OCc2ccc(C(F)(F)F)cc2)C1,IC50,[1],459 nM
same,IC50,[3],> 10000 nM
same,IC50,[5],44 nM
same,IC50,[6],229 nM
same,IC50,[7],47 nM
CN(C)C/C=C/C(=O)N1C[C@@H](n2cc(-c3cccnc3)nn2)[C@H](OCc2ccc(C(F)(F)F)cc2)C1,IC50,[1],> 10000 nM
same,IC50,[3],> 10000 nM
same,IC50,[5],1030 nM
same,IC50,[6],1710 nM
same,IC50,[7],1640 nM
C=CC(=O)N1C[C@@H](n2cc(-c3cccnc3)nn2)[C@H](OCc2ccc(C(F)(F)F)cc2)C1 (racemic),IC50,[1],49 nM
same,IC50,[2],63 nM
same,IC50,[3],25 nM
same,IC50,[4],173 nM
same,IC50,[5],37 nM
same,IC50,[6],106 nM
same,IC50,[7],26 nM
C=CC(=O)N1C[C@@H](Nc2ncccn2)[C@H](OCc2ccc(C(F)(F)F)cc2)C1 (racemic),IC50,[1],9 nM
same,IC50,[2],16 nM
same,IC50,[3],25 nM
same,IC50,[4],34 nM
same,IC50,[5],29 nM
same,IC50,[6],14 nM
same,IC50,[7],30 nM
C=CC(=O)N1CC[C@@H](OCc2ccc(C(F)(F)F)cc2)[C@H](Nc2ncc(F)cn2)C1 (racemic),IC50,[1],1240 nM
same,IC50,[2],246 nM
same,IC50,[3],427 nM
same,IC50,[4],1020 nM
same,IC50,[5],56 nM
same,IC50,[6],171 nM
same,IC50,[7],121 nM
C=C(F)C(=O)N1C[C@@H](n2cc(-c3cccnc3)nn2)[C@H](OCc2ccc(C(F)(F)F)cc2)C1,IC50,[1],197 nM
same,IC50,[2],131 nM
same,IC50,[3],467 nM
same,IC50,[4],173 nM
same,IC50,[5],29 nM
same,IC50,[6],86 nM
same,IC50,[7],31 nM
C=CC(=O)N1C[C@@H](n2ccnn2)[C@H](OCc2ccc(C(F)(F)F)cc2)C1 (racemic),IC50,[1],79 nM
same,IC50,[3],406 nM
same,IC50,[5],31 nM
same,IC50,[6],153 nM
same,IC50,[7],20 nM
C=CC(=O)N1C[C@@H](Cc2ccccn2)[C@H](OCc2ccc(C(F)(F)F)cc2)C1 (racemic),IC50,[1],192 nM
same,IC50,[2],186 nM
same,IC50,[3],62 nM
same,IC50,[4],612 nM
same,IC50,[5],33 nM
same,IC50,[6],58 nM
same,IC50,[7],48 nM
C=CC(=O)N1C[C@@H](n2cc(-c3cccnc3)nn2)[C@H](OCc2cc(C(F)(F)F)ccc2Cl)C1 (racemic),IC50,[1],604 nM
same,IC50,[3],4430 nM
same,IC50,[5],100 nM
same,IC50,[6],1720 nM
same,IC50,[7],215 nM

# — ChEMBL document CHEMBL5380827, “Structure-Based Design of Y-Shaped Covalent TEAD Inhibitors” (J Med Chem, 2023)
